Source: PubChem BioAssay (Sanford-Burnham Center for Chemical Genomics)
Scp-1 inhibitor: Scp-1 phosphatase inhibitors, primary screen, biochemical, colorimetric, uHTS; Recombinant Scp1, phosphopeptide, malachite green phosphate absorbance; inhibition, % at 20 µM; 340,000 tested, 0.88% active; AID 493091, 2011;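 active means inhibition above about 50% at 20 µM, limit read from the data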;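 further: plate controls were DMSO wells with enzyme for no effect and wells lacking enzyme for full effect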
Target sequence (Q9GZU7 76-261 limits assumed): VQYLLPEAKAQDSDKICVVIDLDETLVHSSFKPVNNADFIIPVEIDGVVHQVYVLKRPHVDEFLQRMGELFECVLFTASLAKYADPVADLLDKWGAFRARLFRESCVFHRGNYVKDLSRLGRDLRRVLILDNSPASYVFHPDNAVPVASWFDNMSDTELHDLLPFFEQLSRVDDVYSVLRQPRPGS
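Incubation: 45 min enzyme reaction at room temperature / System: truncated SCP-1 phosphatase (76-261aa) / Reagent: Phospho 17-mer peptide substrate / Buffer or medium: Acidic Tris acetate buffer with magnesium and detergent / Signal: absorbance at 630 nm / Doses: one concentration, 20 µM, with 1.0% DMSO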
LMPTP block: LMPTP phosphatase inhibitors, primary screen, biochemical, fluorescence intensity, uHTS | AID 651560, 2012 | inhibition, % at 20 µM | recombinant LMPTP-A, OMFP fluorogenic substrate | Low molecular weight phosphotyrosine protein phosphatase (Homo sapiens), P24666 | 360,000 tested, 0.22% active;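 active means compounds that cut the enzyme signal by at least half of the control window in the single-dose screen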;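 further: plate controls were DMSO wells with enzyme plus substrate for no effect and substrate without enzyme for full effect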
Target sequence (P24666 whole entry, looked up): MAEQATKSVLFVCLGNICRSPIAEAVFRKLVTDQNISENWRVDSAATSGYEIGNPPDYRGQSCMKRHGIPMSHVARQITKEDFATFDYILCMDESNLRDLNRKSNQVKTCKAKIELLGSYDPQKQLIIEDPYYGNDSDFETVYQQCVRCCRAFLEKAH
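Assay system: LMPTP-A phosphatase enzyme | Input: 0.625 nM enzyme | Also added: Fluorogenic phosphatase substrate OMFP at 400 µM final | Compound dosing: One test concentration per compound, 20 µM, with 3% DMSO overall | Schedule: 50 min enzyme reaction at room temperature, protected from light | Signal: Fluorescence intensity | Benchmarks: no-enzyme and uninhibited controls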
STEP block: STEP phosphatase inhibitors, primary screen, biochemical, fluorescence intensity, uHTS. AID 588621, 2011. Tyrosine-protein phosphatase non-receptor type 5 (Homo sapiens), P54829. recombinant STEP, OMFP fluorogenic substrate. 360,000 tested, 0.25% active. inhibition, % at 20 µM;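 active means inhibition at 20 µM, scaled per plate between control wells, above about 37%, limit read from the data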;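 further: 0% = DMSO with enzyme and substrate and 100% = substrate only without enzyme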
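Material: STEP (striatal-enriched tyrosine phosphatase) enzyme, cell-free | Medium: 50 mM Bis-Tris pH 6.0 with 2.5 mM DTT and 0.005% Tween 20 | Read-out: Percent inhibition scaled to no-enzyme and uninhibited-enzyme controls, plate-pattern corrected | Signal: Fluorescence read at 480 nm ex / 540 nm em | Times: 20 min reaction, room temperature, in the dark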
SUMO1 PPI mod: modulators of SUMO1 protein-protein interactions, primary screen, biochemical, uHTS | 360,000 tested, 0.33% active | AID 602429, 2012 | SUMO1 binding to a labelled peptide, TR-FRET, 1 h | inhibition, % at 20 µM | Small ubiquitin-related modifier 1 (Homo sapiens), P63165; in the data active means inhibition above about 37%
Target sequence (P63165 whole entry, looked up): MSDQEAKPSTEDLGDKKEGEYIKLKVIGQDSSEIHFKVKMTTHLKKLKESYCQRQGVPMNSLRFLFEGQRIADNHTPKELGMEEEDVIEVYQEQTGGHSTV
HKDC1 inh: HKDC1 hexokinase inhibitors, primary screen, biochemical, fluorescence, uHTS; Q2TB90; recombinant HKDC1, G6PDH/diaphorase resazurin coupled fluorescence; inhibition, % at 20 µM; 340,000 tested, 0.16% active;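 active means inhibition above about 35% when tested at 20 µM, limit read from the data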;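 further: plate controls were DMSO wells with enzyme for no effect and DMSO wells lacking enzyme for full effect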
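Test system: recombinant HKDC1 (HK5) hexokinase enzyme, produced in-house / Doses: 20 µM test compound, 1% DMSO / Timing: 90 min, room temperature / Detection: G6PDH/diaphorase-coupled fluorescence, 1 mM NADP, 100 µM resazurin, 525/613 nm / Control set: DMSO wells with and without enzyme mix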
DNMT1 block: human DNMT1 methyltransferase inhibitors, primary screen, biochemical, molecular beacon, fluorescence, HinP1I cleavage, uHTS; inhibition (reported as % activation of signal), % at 10 µM; DNA (cytosine-5)-methyltransferase 1 (Homo sapiens), P26358; 360,000 tested, 0.83% active; AID 588458, 2011; in the data active means inhibition above about 50%
Numbers without * were called inactive; . = no result given; + = active, no number. Rows were chosen to be rich in hits. Some 1.8% of all compounds tested hit in one or more screens of this group.

SMILES	Scp-1 inhibitor	LMPTP block	STEP block	SUMO1 PPI mod	HKDC1 inh	DNMT1 block
COc1ccc(Cc2nc3ccc(C(=O)N(C)Cc4nccn4C)cc3o2)cc1	.	-0.9	-2.9	-3.5	.	-1.8
C[C@H](CO)N1C[C@H](C)[C@@H](CN(C)S(=O)(=O)c2cccc(F)c2)Oc2ncc(Br)cc2C1=O	.	0.7	3.3	-5.1	.	3.8
Cc1nc(N=Nc2ccc(O)cc2)n[nH]1	81.3*	-1.3	0.7	-32.6	-1.4	0.1
O=C1c2c(O)cccc2Cc2cccc(O)c21	-10.0	29.9	10.4	2.0	-3.6	94.8*
COc1ccc(-n2c(SCC(=O)NCC3CCCO3)nc3ccccc3c2=O)cc1Cl (centres undefined)	.	-0.8	-0.4	8.9	.	0.3
COc1ccc(OC)c(NC(=O)COC(=O)c2c3c(nc4ccccc24)CCCC3)c1	-0.3	4.2	9.6	3.5	-4.4	-12.6
O=c1c2cc(Cl)ccc2nc(-c2ccc(Cl)c(Cl)c2)n1O	-1.8	54.4*	4.0	3.1	4.8	0.7
CN(C)c1ccccc1-c1cc(NC=O)c2ncc(-c3cccc(C(F)(F)F)c3)n2c1	.	-5.3	-156.9	-1.3	.	+
NC(CSC(c1ccccc1)(c1ccccc1)c1ccc2c(c1)OCO2)C(=O)O (centres undefined)	.	1.7	3.8	5.2	.	51.5*
C=CCN(CC=C)S(=O)(=O)c1ncn[nH]1	0.5	-2.9	1.5	43.6*	-1.1	41.4
O=Nc1c(-c2c(O)[nH]c3cc(Br)ccc23)[nH]c2ccccc12	-13.9	6.1	4.8	43.8*	4.7	-30.4
CC1(C)CC(N2CCOCC2)=CC(=[N+]2CCOCC2)C1	2.2	-0.8	-1.3	10.9	-1.0	-0.5
Nc1c(N2CCCC2)cc(Cl)c2nonc12	-5.8	7.9	3.8	37.5	-4.5	78.0*
Cn1c(SCc2ccccc2)nccc1=O	0.0	-0.2	-1.8	5.2	7.8	0.1
CCOC(=O)CNS(=O)(=O)c1cc(-c2nn(C)c(=O)c3ccccc23)ccc1C	61.5*	5.9	15.9	0.0	0.2	20.8
CC(C)C[C@H]1CN(CCCC[C@@H]2CNC(=O)C(=O)N2CCc2ccccc2)C(=O)C(=O)N1CCc1ccccc1	.	-0.4	.	4.0	.	.
O=C(NC1CCCC1)c1sc(=S)n2c1[nH]c(=O)c1ccccc12	57.5*	0.4	18.7	9.6	20.9	-2.3
CC1(Oc2ccc(CC#N)cc2)CCN(Cc2ccc(-n3ccnc3)cc2)C1 (centres undefined)	.	6.9	-0.6	-1.1	.	2.0
Cc1ccc2c(CC(=O)OCc3csc(C)n3)coc2c1	1.4	-2.3	1.6	-0.9	2.8	-1.5
Cc1cc(C)n2nc3nc(N4CCCCC4)nc(-c4ccco4)c3c2n1	42.6	31.9	4.4	11.4	9.3	53.9*
CCN(C(=O)COC(=O)c1cc([N+](=O)[O-])ccc1N1CCOCC1)C1CCCCC1	-5.7	-0.1	3.8	-26.1	2.8	-1.4
Oc1ccccc1C=Nc1cccc2ccccc12	-9.4	-1.5	-1.0	0.0	8.0	-7.8
Cc1cc2cc(C)c(NCCNC(=O)c3cccs3)nc2cc1C	6.9	1.5	-1.2	49.9*	-5.0	13.5
O=C(CCCN1C(=O)c2cccc3cccc(c23)C1=O)Nc1nccs1	-5.2	-1.1	4.5	49.7*	-1.6	-0.3
O=C(NCc1ccc(Cl)nc1)c1ccc2nc([C@@H]3O[C@H](CO)[C@H](O)[C@H](O)[C@H]3O)[nH]c2c1	.	0.7	0.8	-0.2	.	4.3
SMILES	Scp-1 inhibitor	LMPTP block	STEP block	SUMO1 PPI mod	HKDC1 inh	DNMT1 block
COc1cc(/C=C2/C(=O)c3cccc([N+](=O)[O-])c3C2=O)c(Br)cc1O	68.5*	3.2	4.5	17.1	28.6	13.6
Cc1cc(C)cc(NC(=O)NN2C(C)CCCC2C)c1 (centres undefined)	-3.0	0.7	-0.2	54.4*	-5.7	2.4
COc1ccc2oc(=Nc3ccc(C(=O)O)cc3)c(C(=O)NCc3ccco3)cc2c1	-9.4	0.9	-2.6	64.8*	1.7	4.4
COc1cc(/C=C2\SC(=S)N(C(C(=O)O)c3ccccc3)C2=O)cc(OC)c1OC (centres undefined)	-2.0	3.3	-2.0	-14.2	0.5	5.1
O=C1CC(N2CCC(c3nc4ccccc4o3)CC2)C(=O)N1Cc1cccs1 (centres undefined)	-4.2	3.1	-1.7	56.8*	-5.1	-2.5
Cc1ccc(OCc2nc3ccccc3n2C(C(=O)Nc2c(C)cccc2C)C2CC2)cc1 (centres undefined)	.	1.5	.	-1.9	.	.
CSc1ccccc1C(=O)OCC(=O)Nc1c(C)n(C)n(-c2ccccc2)c1=O	.	-1.2	-0.2	-1.2	.	4.7
COCCNc1nnc(Cc2ccc(OC)c(OC)c2)c(=O)[nH]1	4.2	-1.2	-1.3	-4.3	-3.3	2.7
Cc1cccc(C)c1NC(=O)CN(C)C(=O)c1ccc(N2C(=O)CCC2=O)cc1	-4.9	-3.0	1.8	1.5	1.8	1.1
Cc1cc(C)nc(SCC(=O)Nc2ccccc2[N+](=O)[O-])n1	-2.0	0.0	-3.9	-14.5	-10.1	1.4
CC(OC(=O)c1ccc([N+](=O)[O-])s1)C(=O)NC1CCCCC1C (centres undefined)	-2.2	-1.3	2.3	12.7	2.8	70.6*
COCCNc1nc(NCc2ccc(C)cc2C)c2sccc2n1	.	59.3*	0.3	-0.8	.	4.2
O=c1c2ccccc2[nH]c2ccc(O)cc12	60.9*	6.6	7.6	5.4	9.3	32.9
COc1ccccc1-c1noc2c1C(=O)N(Cc1cn(C3CCCC3)nn1)CC2	.	-2.3	.	7.6	.	.
Oc1ccc(Nc2nc3ccccc3nc2Nc2ccc(O)cc2)cc1	60.3*	3.5	-3.1	5.4	6.6	-16.2
COC1=CC(=O)c2nc(Cl)ccc2C1=O	.	-0.5	-1.5	44.9*	.	85.0*
COc1ccccc1CNc1nc(NCc2cnc(C)cn2)c2sccc2n1	.	79.9*	-0.3	2.4	.	3.4
CCC(CC)C(=O)N(C)c1c(C)nc2c(OCc3ccc(OC(F)F)cc3)cccn12	.	0.0	1.0	0.0	.	1.2
COc1ccccc1OCC(=O)Nc1ccncc1	-6.5	-3.0	-0.4	4.7	-4.0	1.4
COCCNc1nc(NCc2ccc(C(C)C)cc2)c2sccc2n1	.	50.7*	2.1	1.4	.	1.8
Nc1cccc2cc(S(=O)(=O)O)ccc12	61.6*	4.0	22.4	25.5	12.6	62.4*
